Activity calls are given as the source filed them. The rule behind the calls is not given here.
Legend:
Staphylococcus aureus [1] = experiment: Antibacterial activity against methicillin-resistant Staphylococcus aureus MRSA 4591 after 24 hrs; type: functional, organism-based
K562 [2] = experiment: Cytostatic activity against paclitaxel-resistant human K562 cells after 72 hrs by MTT assay; type: functional, cell-based; details: K562, 72 h
Summary of the method: (§1)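 IC50 is the concentration that cuts cell growth by 50%, read by quantitative metabolic MTT staining after a 3-day treatment. The resistant sublines were made by raising the concentration of the cytotoxic drug step by step. CEM-DNR-bulk (daunorubicin-selected) stably overexpresses mrp-1. K562-TAX (paclitaxel-selected) expresses only mdr-1. HCT116p53−/− carries null p53 alleles. BJ and MRC-5 are nonmalignant fibroblasts.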

[3] = Antiproliferative activity against human HeLaS3 cells after 72 hrs by XTT assay; type: functional, cell-based; details: HeLa S3, 72 h
Summary of the method: (§2)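 Antiproliferative test on HL-60 promyelocytic leukemia and HeLa S3 cervical carcinoma cells growing in liquid suspension.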

Staphylococcus aureus [4] = experiment: Antibacterial activity against Staphylococcus aureus CCM 3953 after 24 hrs; type: functional, organism-based
[5] = Cytostatic activity against human CEM-DNR-bulk cells after 72 hrs by MTT assay; type: functional, cell-based; summary of the method: as §1
HCT-116 [6] = experiment: Cytostatic activity against p53-deficient human HCT116 cells after 72 hrs by MTT assay; type: functional, cell-based; details: HCT-116, 72 h; summary of the method: as §1
[7] = tested on: Staphylococcus haemolyticus; experiment: Antibacterial activity against methicillin-resistant Staphylococcus haemolyticus A/16568 after 24 hrs; type: functional, organism-based
HCT-116 [8] = experiment: Cytostatic activity against human HCT116 cells after 72 hrs by MTT assay; type: functional, cell-based; details: HCT-116, 72 h; summary of the method: as §1
K562 [9] = experiment: Cytostatic activity against human K562 cells after 72 hrs by MTT assay; type: functional, cell-based; details: K562, 72 h; summary of the method: as §1
Candida albicans = experiment: Antifungal activity against Candida albicans after 48 hrs; type: functional, organism-based
HepG2 = experiment: Antiproliferative activity against human HepG2 cells after 72 hrs by XTT assay; type: functional, cell-based; details: HepG2, 72 h
CCRF-CEM [10] = experiment: Inhibition of RNA synthesis in human CCRF-CEM cells assessed as BrU-positive cells at IC50 after 24 hrs by propidium iodide staining-based flow cytometric analysis (reference value: 43.3%); type: functional; parameters: scale not given: the % may be the effect or the level left
CCRF-CEM [11] = experiment: Cell cycle arrest in human CCRF-CEM cells assessed as accumulation at sub-G1 phase at IC50 after 24 hrs by propidium iodide staining-based flow cytometric analysis (reference value: 9.6%); type: functional
Pseudomonas aeruginosa [12] = experiment: Antibacterial activity against multi-resistant Pseudomonas aeruginosa A/16575 after 24 hrs; type: functional, organism-based
Candida parapsilosis = experiment: Antifungal activity against Candida parapsilosis after 48 hrs; type: functional, organism-based
Enterococcus faecalis = experiment: Antibacterial activity against Enterococcus faecalis CCM 4224 after 24 hrs; type: functional, organism-based
[13] = Cytotoxicity against human HuH7 cells infected with Hepatitis C virus subtype 1b; type: cell-based, Huh-7
Escherichia coli [14] = experiment: Antibacterial activity against Escherichia coli CCM 3954 after 24 hrs; type: functional, organism-based
Pichia kudriavzevii = experiment: Antifungal activity against Candida crusei after 48 hrs; type: functional, organism-based
Pseudomonas aeruginosa [15] = experiment: Antibacterial activity against Pseudomonas aeruginosa CCM 3955 after 24 hrs; type: functional, organism-based
MRC5 = experiment: Cytostatic activity against human MRC5 cells after 72 hrs by MTT assay; type: ADME, cell-based; details: MRC5, 72 h; summary of the method: as §1
[16] = Cytotoxicity against human HuH7 cells infected with Hepatitis C virus subtype 2a; type: cell-based, Huh-7
Escherichia coli [17] = experiment: Antibacterial activity against multi-resistant Escherichia coli C/16702 after 24 hrs; type: functional, organism-based
Hepatitis C virus [18] = experiment: Antiviral activity against Hepatitis C virus subtype 1b infected in human HuH7 cells; type: functional, organism-based, Hepacivirus hominis; details: genotype 1b, Huh-7
BJ = experiment: Cytostatic activity against human BJ cells after 72 hrs by MTT assay; type: ADME, cell-based; summary of the method: as §1
CCRF-CEM [19] = experiment: Mitotic arrest in human CCRF-CEM cells assessed as pH3Ser10-positive cells at IC50 after 24 hrs by propidium iodide staining-based flow cytometric analysis (reference value: 1.4%); type: functional
A549 = experiment: Cytostatic activity against human A549 cells after 72 hrs by MTT assay; type: functional, cell-based; details: A549, 72 h; summary of the method: as §1
HL-60 = experiment: Antiproliferative activity against human HL60 cells after 72 hrs by XTT assay; type: functional, cell-based; details: HL-60, 72 h; summary of the method: as §2
Candida tropicalis = experiment: Antifungal activity against Candida tropicalis after 48 hrs; type: functional, organism-based
Hepatitis C virus [20] = experiment: Antiviral activity against Hepatitis C virus subtype 2a infected in human HuH7 cells; type: functional, organism-based, Hepacivirus hominis; details: genotype 2a, Huh-7
CCRF-CEM [21] = experiment: Cytostatic activity against human CCRF-CEM cells after 72 hrs by MTT assay; type: functional, cell-based; summary of the method: as §1

SMILES	Activity (Staphylococcus aureus [1])	IC50 (K562 [2])	IC50 [3]	Activity (Staphylococcus aureus [4])	IC50 [5]	IC50 (HCT-116 [6])	Activity [7]	IC50 (HCT-116 [8])	IC50 (K562 [9])	Activity (Candida albicans)	IC50 (HepG2)	Activity (CCRF-CEM [10])	Activity (CCRF-CEM [11])	Activity (Pseudomonas aeruginosa [12])	Activity (Candida parapsilosis)	Activity (Enterococcus faecalis)	CC50 [13]	Activity (Escherichia coli [14])	Activity (Pichia kudriavzevii)	Activity (Pseudomonas aeruginosa [15])	also measured
COc1ncnc2c1c(I)cn2[C@@H]1O[C@H](CO)[C@@H](O)[C@H]1O	inactive	14.8 µM	14.3 µM	inactive	> 20 µM	> 20 µM	inactive	> 20 µM	> 20 µM	inactive	> 20 µM	0.2%	6%	inactive	inactive	inactive	> 44 µM	inactive	inactive	inactive	IC50 (MRC5): 63 µM; CC50 [16]: > 44 µM; Activity (Escherichia coli [17]): inactive; EC50 (Hepatitis C virus [18]): > 44 µM; IC50 (BJ): 91 µM; Activity (CCRF-CEM [19]): 0.9%; IC50 (A549): > 20 µM; IC50 (HL-60): 2.3 µM; Activity (Candida tropicalis): inactive; EC50 (Hepatitis C virus [20]): > 44 µM; IC50 (CCRF-CEM [21]): 1.15 µM
COc1ncnc2c1c(-c1ccsc1)cn2[C@@H]1O[C@H](CO)[C@@H](O)[C@H]1O	inactive	3.45 µM	3.35 µM	inactive	7.64 µM	0.14 µM	inactive	0.12 µM	0.09 µM	inactive	0.43 µM	0.5%	75%	inactive	inactive	inactive	> 44 µM	inactive	inactive	inactive	IC50 (MRC5): 75.3 µM; CC50 [16]: > 44 µM; Activity (Escherichia coli [17]): inactive; EC50 (Hepatitis C virus [18]): 0.55 µM; IC50 (BJ): 64.3 µM; Activity (CCRF-CEM [19]): 2.9%; IC50 (A549): 5.17 µM; IC50 (HL-60): 0.13 µM; Activity (Candida tropicalis): inactive; EC50 (Hepatitis C virus [20]): > 44 µM; IC50 (CCRF-CEM [21]): 2.57 µM
CN(C)c1ncnc2c1c(I)cn2[C@@H]1O[C@H](CO)[C@@H](O)[C@H]1O	inactive	0.05 µM	0.19 µM	inactive	0.1 µM	0.12 µM	inactive	0.09 µM	0.07 µM	inactive	13.9 µM	4.8%	9.4%	inactive	inactive	inactive	> 44 µM	inactive	inactive	inactive	IC50 (MRC5): 91.7 µM; CC50 [16]: > 44 µM; Activity (Escherichia coli [17]): inactive; EC50 (Hepatitis C virus [18]): 0.69 µM; IC50 (BJ): 45.7 µM; Activity (CCRF-CEM [19]): 1.3%; IC50 (A549): 0.34 µM; IC50 (HL-60): 0.05 µM; Activity (Candida tropicalis): inactive; EC50 (Hepatitis C virus [20]): > 44 µM; IC50 (CCRF-CEM [21]): 1.59 µM
CN(C)c1ncnc2c1c(-c1ccsc1)cn2[C@@H]1O[C@H](CO)[C@@H](O)[C@H]1O	inactive	> 20 µM	> 15 µM	inactive	> 20 µM	> 20 µM	inactive	> 20 µM	0.53 µM	inactive	> 20 µM	0.7%	6.8%	inactive	inactive	inactive	> 44 µM	inactive	inactive	inactive	IC50 (MRC5): > 100 µM; CC50 [16]: > 44 µM; Activity (Escherichia coli [17]): inactive; EC50 (Hepatitis C virus [18]): 38.4 µM; IC50 (BJ): > 100 µM; Activity (CCRF-CEM [19]): 0.7%; IC50 (A549): > 20 µM; IC50 (HL-60): 1.92 µM; Activity (Candida tropicalis): inactive; EC50 (Hepatitis C virus [20]): > 44 µM; IC50 (CCRF-CEM [21]): 3.48 µM

— ChEMBL document CHEMBL3124843, “Synthesis, cytostatic, antimicrobial, and anti-HCV activity of 6-substituted 7-(het)aryl-7-deazapurine ribonucleosides” (J Med Chem, 2014)
